Laboratory results published in ChEMBL document CHEMBL1153726, “Synthesis and anticancer activity of sclerophytin-inspired hydroisobenzofurans” (Bioorg Med Chem Lett, 2009).

Experiments:
Assay type in all cases: functional
HL-60(TB) = assay: Growth inhibition of human HL-60(TB) cells at 10 nM after 96 hrs by MTT assay; design: scale not given: the % may be the effect or the level left
MDA-MB-468 = assay: Growth inhibition of human MDA-MB-468 cells at 1 nM after 96 hrs by MTT assay; design: scale not given: the % may be the effect or the level left
T47D [1] = assay: Growth inhibition of human T47D cells at 1 nM after 96 hrs by MTT assay; design: scale not given: the % may be the effect or the level left
MCF7 = assay: Growth inhibition of human MCF7 cells at 1 nM after 96 hrs by MTT assay; design: scale not given: the % may be the effect or the level left
ACHN [2] = assay: Growth inhibition of human ACHN cells at 1 nM after 96 hrs by MTT assay; design: scale not given: the % may be the effect or the level left
OVCAR-5 = assay: Growth inhibition of human OVCAR5 cells at 1 nM after 96 hrs by MTT assay; design: scale not given: the % may be the effect or the level left
SF-539 = assay: Growth inhibition of human SF539 cells at 1 nM after 96 hrs by MTT assay; design: scale not given: the % may be the effect or the level left
HCT-116 [3] = assay: Growth inhibition of human HCT116 cells at 1 nM after 96 hrs by MTT assay; design: scale not given: the % may be the effect or the level left
NCI-H226 [4] = assay: Growth inhibition of human NCI-H226 cells at 1 nM after 96 hrs by MTT assay; design: scale not given: the % may be the effect or the level left
HOP-92 [5] = assay: Growth inhibition of human HOP92 cells at 1 nM after 96 hrs by MTT assay; design: scale not given: the % may be the effect or the level left
EKVX = assay: Growth inhibition of human EKVX cells at 1 nM after 96 hrs by MTT assay; design: scale not given: the % may be the effect or the level left
T47D [6] = assay: Growth inhibition of human T47D cells at 10 uM after 96 hrs by MTT assay; design: scale not given: the % may be the effect or the level left
RXF 393 [7] = assay: Growth inhibition of human RXF393 cells at 10 uM after 96 hrs by MTT assay; design: scale not given: the % may be the effect or the level left
SK-OV-3 = assay: Growth inhibition of human SKOV3 cells at 10 uM after 96 hrs by MTT assay; design: scale not given: the % may be the effect or the level left
OVCAR-3 = assay: Growth inhibition of human OVCAR-3 cells at 10 uM after 96 hrs by MTT assay; design: scale not given: the % may be the effect or the level left
LOX IMVI = assay: Growth inhibition of human LOXIMVI cells at 10 uM after 96 hrs by MTT assay; design: scale not given: the % may be the effect or the level left
SR = assay: Growth inhibition of human SR cells at 10 uM after 96 hrs by MTT assay; design: scale not given: the % may be the effect or the level left
HCT-15 [8] = assay: Growth inhibition of human HCT15 cells after 96 hrs by MTT assay; conditions: HCT-15, 96 h
In short: (§1)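 Run in the NCI 60 human tumour cell line panel as a five-dose assay. GI50 and LC50 were reported for each cell line.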

M14 = assay: Growth inhibition of human M14 cells at 10 nM after 96 hrs by MTT assay; design: scale not given: the % may be the effect or the level left
HCT-116 [9] = assay: Growth inhibition of human HCT116 cells at 10 nM after 96 hrs by MTT assay; design: scale not given: the % may be the effect or the level left
NCI-H226 [10] = assay: Growth inhibition of human NCI-H226 cells at 10 nM after 96 hrs by MTT assay; design: scale not given: the % may be the effect or the level left
SF-268 [11] = assay: Growth inhibition of human SF268 cells after 96 hrs by MTT assay; conditions: SF-268, 96 h
In short: (§2)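 Tested in the NCI 60-cell-line panel in five-dose format; GI50 and LC50 values reported for each cell line.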

Malme-3M [12] = assay: Growth inhibition of human MALME-3M cells after 96 hrs by MTT assay; in short: as §1
ACHN [13] = assay: Growth inhibition of human ACHN cells after 96 hrs by MTT assay
RXF 393 [14] = assay: Growth inhibition of human RXF393 cells after 96 hrs by MTT assay; conditions: RXF 393, 96 h; in short: as §2
A549 = assay: Growth inhibition of human A549 cells at 10 nM after 96 hrs by MTT assay; design: scale not given: the % may be the effect or the level left
MOLT-4 [15] = assay: Growth inhibition of human MOLT4 cells at 10 nM after 96 hrs by MTT assay; design: scale not given: the % may be the effect or the level left
NCI-H23 = assay: Growth inhibition of human NCI-H23 cells after 96 hrs by MTT assay; conditions: NCI-H23, 96 h; in short: as §1
UO-31 [16] = assay: Growth inhibition of human UO31 cells at 1 uM after 96 hrs by MTT assay; design: scale not given: the % may be the effect or the level left
[17] = Growth inhibition of human Hs 578T cells at 100 nM after 96 hrs by MTT assay; design: scale not given: the % may be the effect or the level left
TK-10 = assay: Growth inhibition of human TK10 cells at 100 nM after 96 hrs by MTT assay; design: scale not given: the % may be the effect or the level left
OVCAR-4 = assay: Growth inhibition of human OVCAR4 cells at 100 nM after 96 hrs by MTT assay; design: scale not given: the % may be the effect or the level left
UACC-62 = assay: Growth inhibition of human UACC62 cells at 100 nM after 96 hrs by MTT assay; design: scale not given: the % may be the effect or the level left
HCT-15 [18] = assay: Growth inhibition of human HCT15 cells at 100 nM after 96 hrs by MTT assay; design: scale not given: the % may be the effect or the level left
HOP-92 [19] = assay: Growth inhibition of human HOP92 cells at 100 nM after 96 hrs by MTT assay; design: scale not given: the % may be the effect or the level left
MOLT-4 [20] = assay: Growth inhibition of human MOLT4 cells at 100 nM after 96 hrs by MTT assay; design: scale not given: the % may be the effect or the level left
MDA-MB-231 = assay: Growth inhibition of human MDA-MB-231 cells at 10 nM after 96 hrs by MTT assay; design: scale not given: the % may be the effect or the level left
UO-31 [21] = assay: Growth inhibition of human UO31 cells at 10 nM after 96 hrs by MTT assay; design: scale not given: the % may be the effect or the level left
OVCAR-8 = assay: Growth inhibition of human OVCAR8 cells at 10 nM after 96 hrs by MTT assay; design: scale not given: the % may be the effect or the level left
NCI-H522 = assay: Growth inhibition of human NCI-H522 cells at 10 nM after 96 hrs by MTT assay; design: scale not given: the % may be the effect or the level left
HOP-62 = assay: Growth inhibition of human HOP62 cells at 10 nM after 96 hrs by MTT assay; design: scale not given: the % may be the effect or the level left
Malme-3M [22] = assay: Growth inhibition of human MALME-3M cells at 1 uM after 96 hrs by MTT assay; design: scale not given: the % may be the effect or the level left
SF-268 [23] = assay: Growth inhibition of human SF268 cells at 1 uM after 96 hrs by MTT assay; design: scale not given: the % may be the effect or the level left
[24] = read-out: LC50 (the source's name)
[25] = read-out: Log10GI50 (converted)
[26] = read-out: Log10LC50 (converted)

For `C=C(C)[C@H]1CC=C(C)C2=CO[C@@H](c3ccccc3F)[C@@H]21`, the Activity (HL-60(TB)) was 104%, the Activity (MDA-MB-468) was 93% and the Activity (T47D [1]) was 98%. For the same compound, the Activity (MCF7) was 93%, the Activity (ACHN [2]) was 96% and the Activity (OVCAR-5) was 97%. It also gave an Activity (SF-539) of 91%, an Activity (HCT-116 [3]) of 102% and an Activity (NCI-H226 [4]) of 96%. For the same compound, the Activity (HOP-92 [5]) was 88%, the Activity (EKVX) was 98% and the Activity (T47D [6]) was 56.11%. The Activity (RXF 393 [7]) was 98.38%, the Activity (SK-OV-3) was 93.49% and the Activity (OVCAR-3) was 115.72%. The Activity (LOX IMVI) was 89.75%, the Activity (SR) was 62.58% and the GI50 (HCT-15 [8]; read-out: GI50) was 4.38 µM. The CC50 (HCT-15 [8]; [24]) was 51 µM, the GI50 (HCT-15 [8]; [25]) was 4.37 µM and the CC50 (HCT-15 [8]; [26]) was 51.3 µM. It also gave a TGI (HCT-15 [8]; read-out: Log10TGI (converted)) of 18.6 µM, a TGI (HCT-15 [8]; read-out: TGI) of 18.6 µM and an Activity (M14) of 89%. For the same compound, the Activity (HCT-116 [9]) was 88%, the Activity (NCI-H226 [10]) was 89% and the GI50 (SF-268 [11]; read-out: GI50) was 6.95 µM. The CC50 (SF-268 [11]; [24]) was 62.9 µM, the GI50 (SF-268 [11]; [25]) was 6.92 µM and the CC50 (SF-268 [11]; [26]) was 63.1 µM. For the same compound, the TGI (SF-268 [11]; read-out: Log10TGI (converted)) was 23.4 µM, the TGI (SF-268 [11]; read-out: TGI) was 23.4 µM and the GI50 (Malme-3M [12]; read-out: GI50) was 2.78 µM. It also gave a CC50 (Malme-3M [12]; [24]) of 43.8 µM, a GI50 (Malme-3M [12]; [25]) of 2.75 µM and a CC50 (Malme-3M [12]; [26]) of 43.7 µM. It also gave a TGI (Malme-3M [12]; read-out: Log10TGI (converted)) of 15.1 µM, a TGI (Malme-3M [12]; read-out: TGI) of 15.1 µM and a GI50 (ACHN [13]; read-out: GI50) of 6.39 µM. The CC50 (ACHN [13]; [24]) was 43.8 µM, the GI50 (ACHN [13]; [25]) was 6.46 µM and the CC50 (ACHN [13]; [26]) was 43.7 µM. The TGI (ACHN [13]; read-out: Log10TGI (converted)) was 19.1 µM, the TGI (ACHN [13]; read-out: TGI) was 19 µM and the GI50 (RXF 393 [14]; read-out: GI50) was 7 µM. For the same compound, the CC50 (RXF 393 [14]; [24]) was 64.7 µM, the GI50 (RXF 393 [14]; [25]) was 6.92 µM and the CC50 (RXF 393 [14]; [26]) was 64.6 µM. It also gave a TGI (RXF 393 [14]; read-out: Log10TGI (converted)) of 24 µM, a TGI (RXF 393 [14]; read-out: TGI) of 23.9 µM and an Activity (A549) of 89%. It also gave an Activity (MOLT-4 [15]) of 100%, a GI50 (NCI-H23; read-out: GI50) of 4.88 µM and a CC50 (NCI-H23; [24]) of 51.4 µM. The GI50 (NCI-H23; [25]) was 4.9 µM, the CC50 (NCI-H23; [26]) was 51.3 µM and the TGI (NCI-H23; read-out: Log10TGI (converted)) was 19.5 µM. The TGI (NCI-H23; read-out: TGI) was 19.4 µM, the Activity (UO-31 [16]) was 42% and the Activity [17] was 67%. For the same compound, the Activity (TK-10) was 92%, the Activity (OVCAR-4) was 76% and the Activity (UACC-62) was 73%. It also gave an Activity (HCT-15 [18]) of 84%, an Activity (HOP-92 [19]) of 43% and an Activity (MOLT-4 [20]) of 81%. The Activity (MDA-MB-231) was 89%, the Activity (UO-31 [21]) was 83% and the Activity (OVCAR-8) was 97%. For the same compound, the Activity (NCI-H522) was 77%, the Activity (HOP-62) was 97% and the Activity (Malme-3M [22]) was 19%. For the same compound, the Activity (SF-268 [23]) was 43%.
